Measured values as given in PMC9169238 (RSC Advances, 2022).

Key:
Assay type in all cases: cell-based
[1] = tested on: A549 – Homo sapiens lung carcinoma; test: MTT cytotoxicity assay, A549; settings: A549, 24 h, read-out: IC50 values (μM) A549
Method in brief: (§1)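 Test compound at 1 to 100 μM for 24 h. MTT (0.5 mg mL−1) added for 3 h, formazan dissolved in DMSO, absorbance read. Run in triplicate; IC50 calculated.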

[2] = tested on: B16-F10 – Mus musculus mouse skin melanoma; test: MTT cytotoxicity assay, B16-F10; settings: B16-F10, 24 h, read-out: IC50 values (μM) B16-F10
Method in brief: as §1

[3] = tested on: DU145 – Homo sapiens prostrate carcinoma; test: MTT cytotoxicity assay, DU145; settings: DU-145, 24 h, read-out: IC50 values (μM) DU145
Method in brief: as §1

[4] = tested on: Hep G2 – Homo sapiens hepatocellular carcinoma; test: MTT cytotoxicity assay, HepG2; settings: HepG2, 24 h, read-out: IC50 values (μM) HEPG2
Method in brief: as §1

[5] = tested on: CHO-K1 – Cricetulus griseus chinese hamster ovary cells; test: MTT cytotoxicity assay, non-cancerous CHO-K1; settings: CHO-K1, 24 h, read-out: IC50 values (μM) CHO

| SMILES | IC50 [1] [µM] | IC50 [2] [µM] | IC50 [3] [µM] | IC50 [4] [µM] | IC50 [5] [µM] |
| --- | --- | --- | --- | --- | --- |
| O=C(Nc1ccccc1)c1ccccc1-n1c(=O)[nH]c2ccccc2c1=O [Compound 3a, 2-(2,4-dioxo-1,2-dihydroquinazolin-3(4H)-yl)-N-phenylbenzamide] | 29.4 ± 0.45 | 39.51 ± 0.13 | 14.83 ± 0.13 | 8.73 ± 0.02 |  |
| COc1ccc(NC(=O)c2ccccc2-n2c(=O)[nH]c3ccccc3c2=O)cc1 [Compound 3b, 2-(2,4-dioxo-1,2-dihydroquinazolin-3(4H)-yl)-N-(4-methoxyphenyl)benzamide] | 19.5 ± 0.25 | 24.8 ± 0.7 | 11.56 ± 0.06 | 23.3 ± 0.52 |  |
| Cc1ccc(NC(=O)c2ccccc2-n2c(=O)[nH]c3ccccc3c2=O)cc1 [Compound 3c, 2-(2,4-dioxo-1,2-dihydroquinazolin-3(4H)-yl)-N-(p-tolyl)benzamide] | 15.2 ± 0.7 | 17.9 ± 0.17 | 11.49 ± 0.04 | 5.33 ± 0.12 |  |
| O=C(Nc1ccc(Br)cc1)c1ccccc1-n1c(=O)[nH]c2ccccc2c1=O [Compound 3e, N-(4-Bromophenyl)-2-(2,4-dioxo-1,2-dihydroquinazolin-3(4H)-yl)benzamide] | 11.7 ± 0.14 | 14.67 ± 0.05 | 12.05 ± 0.02 | 9.48 ± 0.05 | 69.4 ± 5.17 |
| CCCCNC(=O)c1cc(Cl)ccc1-n1c(=O)[nH]c2ccccc2c1=O [Compound 3g, N-Butyl-5-chloro-2-(2,4-dioxo-1,2-dihydroquinazolin-3(4H)-yl)benzamide] | 30.4 ± 5.52 | 20.5 ± 0.91 | 18.65 ± 0.08 | 15.3 ± 0.78 |  |
| CCNC(=O)c1ccccc1-n1c(=O)[nH]c2ccccc2c1=O [Compound 3h, 2-(2,4-Dioxo-1,2-dihydroquinazolin-3(4H)-yl)-N-ethylbenzamide] | 34.8 ± 4.65 | 27.1 ± 0.68 | 10.44 ± 0.02 | 16.7 ± 1.72 | 94.2 ± 2.44 |
| COc1ccc(NC(=O)c2ccccc2-n2c(=O)[nH]c3ccc(F)cc3c2=O)cc1 [Compound 3j, 2-(6-Fluoro-2,4-dioxo-1,2-dihydroquinazolin-3(4H)-yl)-N-(4-methoxyphenyl)benzamide] | 30.4 ± 1.35 | 34.3 ± 1.55 | 12.3 ± 0.17 | 8.74 ± 0.34 |  |
| O=C(Nc1ccc(F)cc1)c1ccccc1-n1c(=O)[nH]c2ccc(F)cc2c1=O [Compound 3k, 2-(6-Fluoro-2,4-dioxo-1,2-dihydroquinazolin-3(4H)-yl)-N-(4-fluorophenyl)benzamide] | 17.2 ± 0.41 | 30 ± 0.42 | 11.59 ± 0.06 | 28.7 ± 0.92 |  |
| O=C(Nc1ccc(Br)cc1)c1ccccc1-n1c(=O)[nH]c2ccc(F)cc2c1=O [Compound 3l, N-(4-Bromophenyl)-2-(6-fluoro-2,4-dioxo-1,2-dihydroquinazolin-3(4H)-yl)benzamide] | 17.4 ± 0.18 | 28.5 ± 0.31 | 12.63 ± 0.08 | 7.77 ± 0.02 | 51.5 ± 2.74 |
| CCNC(=O)c1ccccc1-n1c(=O)[nH]c2ccc(F)cc2c1=O [Compound 3m, N-Ethyl-2-(6-fluoro-2,4-dioxo-1,2-dihydroquinazolin-3(4H)-yl)benzamide] | 26.3 ± 1.32 | 41.4 ± 0.81 | 19.39 ± 0.14 | 20.2 ± 0.31 | 88 ± 3.56 |
| O=C(Nc1ccccc1)c1ccccc1-n1c(=O)[nH]c2ccc(Cl)cc2c1=O [Compound 3n, 2-(6-Chloro-2,4-dioxo-1,2-dihydroquinazolin-3(4H)-yl)-N-phenylbenzamide] | 14.7 ± 0.18 | 14.83 ± 0.01 | 10.4 ± 0.13 | 12.3 ± 0.26 | 73.9 ± 2.81 |
| O=C(Nc1ccc(F)cc1)c1ccccc1-n1c(=O)[nH]c2ccc(Cl)cc2c1=O [Compound 3o, 2-(6-Chloro-2,4-dioxo-1,2-dihydroquinazolin-3(4H)-yl)-N-(4-fluorophenyl)benzamide] | 26.3 ± 1.03 | 16.03 ± 0.06 | 5.17 ± 0.07 | 3.02 ± 0.06 | 74.5 ± 9.44 |
| CCNC(=O)c1ccccc1-n1c(=O)[nH]c2ccc(Cl)cc2c1=O [Compound 3p, 2-(6-Chloro-2,4-dioxo-1,2-dihydroquinazolin-3(4H)-yl)-N-ethylbenzamide] | 22.8 ± 0.71 | 31.67 ± 0.14 | 13.02 ± 0.03 | 33.9 ± 0.71 |  |
| CCCCNC(=O)c1cc(Cl)ccc1-n1c(=O)[nH]c2ccc(Cl)cc2c1=O [Compound 3q, N-Butyl-5-chloro-2-(6-chloro-2,4-dioxo-1,2-dihydroquinazolin-3(4H)-yl)benzamide] | 28.7 ± 1.38 | 36.46 ± 0.1 | 9.37 ± 0.03 | 8.51 ± 0.2 |  |
| O=C(Nc1ccccc1)c1ccccc1-n1c(=O)[nH]c2ccc([N+](=O)[O-])cc2c1=O [Compound 3r, 2-(6-Nitro-2,4-dioxo-1,2-dihydroquinazolin-3(4H)-yl)-N-phenylbenzamide] | 16.7 ± 0.3 | 33.13 ± 0.12 | 15.59 ± 0.07 | 16 ± 0.51 |  |
| O=c1[nH]cc(F)c(=O)[nH]1 [Compound 5FU, 5-fluorouracil, reference compound] | 29.6 ± 1.64 | 7.55 ± 0.01 | 16.32 ± 0.02 | 23 ± 0.27 |  |
| COc1cccc2c1C(=O)c1c(O)c3c(c(O)c1C2=O)C[C@@](O)(C(=O)CO)C[C@@H]3O[C@H]1C[C@H](N)[C@H](O)[C@H](C)O1 [Doxorubicin, doxorubicin, reference compound] | 0.55 ± 0.16 | 0.7 ± 0.56 | 0.363 ± 0.01 | 0.72 ± 0.012 |  |
